Assay outcomes (PubChem BioAssay)
PglD inh – C. jejuni PglD acetyltransferase inhibitors, primary screen, biochemical, DTNB colorimetric, single point; UDP-N-acetylbacillosamine N-acetyltransferase PglD (Campylobacter jejuni); purified PglD enzyme, DTNB colorimetric CoA detection; inhibition, % at 12.5 µM; actives 0.098% (n = 360,000); in the data active = inhibition above about 16%, passing the limit was not always enough
DENV2 CPE rescue – inhibitors of DENV2 cytopathic effect, primary screen, cell-based, plate reader, single concentration | DENV2-infected cells, cytopathic effect rescue | CPE inhibition, % at 9.99 µM | actives 1.7% (n = 350,000) | AID 651640, 2012; in the data active = CPE inhibition above about 20%, passing the limit was not always enough; tested in BHK-21 cells;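 also: 0% = median of neutral control wells and 100% = median of positive control wells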
rRNA inh HTS – reduced GFP signal of wild-type E. coli, primary screen, bacterial rRNA inhibitor project, GFP/RFP fluorescence, OD600, single point | E. coli WT GFP vs humanized-ribosome RFP mutants, 24 h; active compounds read low; DMSO median 0, no signal -100 | GFP signal change (wild-type ribosome), % (test concentration not listed) | actives 1.6% (n = 350,000) | AID 720706, 2013;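 active = significant combined selectivity score with lowered wild-type GFP, culture density cut under 30%, mutant RFP and density less affected; inactive = any of these conditions unmet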
PGC1a acetyl inh – inhibitors of PGC1a acetylation signal, primary screen, cell-based, U2OS, AlphaScreen, inhibitor mode; actives 0.17% (n = 350,000); AlphaScreen anti-acetyl-lysine; with virally co-expressed GCN5 acetyltransferase; inhibition, % at 15.6 µM;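 active = every replicate shows inhibition of at least 40%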;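 also: 0% = neutral control wells and 100% = positive control wells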
FN deposit inh – inhibitors of fibronectin matrix deposition, primary screen, AH1F cells, Alexa488-fibronectin fluorescence, plate reader. inhibition, % at 12.6 µM. actives 0.086% (n = 350,000). AH1F fibroblasts, overnight. AID 743247, 2014;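 active = mean inhibition across replicates of 30% or more, regardless of how many single replicates reach that level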;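 also: positive control wells lacked labelled fibronectin entirely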
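Test system: AH1F fibroblast monolayer depositing Alexa488-labelled fibronectin into matrix. Input: 10000 cells per well. Technique: fluorescence, ex 485 nm, em 525 nm. Buffer or medium: DMEM plus 2% serum, read in PBS. Timing: 1 h cell adhesion before compound, then overnight fibronectin incubation. Compound: single dose, pinned. Read-out basis: inhibition from reduced deposited-fibronectin fluorescence.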
Env fusion inh – inhibitors of HIV-1 Env-driven cell-cell fusion, primary screen, HeLa-JRFL effector, CEM21 target cells, luciferase. actives 1.1% (n = 360,000). inhibition, % at 12.3 µM;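 active = mean replicate inhibition score of at least 50 and every replicate individually at or above 50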;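 also: 0% = plate neutral controls and 100% = maraviroc near 300 nM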
* marks the source's active call; other numbers are inactive results; · = no result given; [ ] = another dose, or the depositor's remark. Sampled rows, rich in hits. Any-hit rate of the full collection: about 3.5%.

SMILES	PglD inh	DENV2 CPE rescue	rRNA inh HTS	PGC1a acetyl inh	FN deposit inh	Env fusion inh
COc1ccc(S(=O)(=O)N(C)C[C@H]2Oc3ccc(NC(=O)CCCCCC(=O)Nc4ccccc4N)cc3C(=O)N([C@H](C)CO)C[C@@H]2C)cc1	·	-2	-3	-8	-18	·
C[C@@H]1CCCCO[C@@H](CN(C)C(=O)C2CCCCC2)[C@@H](C)CN([C@@H](C)CO)C(=O)c2cc(NS(C)(=O)=O)ccc2O1	-3	-1	2	-1	·	-20[16.7 µM]
COc1ccccc1-c1cnc2c(c1)C(=O)N([C@@H](C)CO)C[C@H](C)[C@@H](CN(C)C)O2	-3	8	0	0	5	-13[16.7 µM]
CCOc1ccc(Nc2nc(N)c([N+](=O)[O-])c(N3CCOCC3)n2)cc1	-15	-3	20	-5	5	5
CC(=O)N1CC2(C1)[C@@H](c1ccc(-c3ccc(F)cc3)cc1)[C@H](CO)N2C(C)=O	·	7	0	6	·	·
COc1cccc(S(=O)(=O)Nc2ccc3c(c2)[C@@H]2C[C@@H](CC(=O)NCc4ccc(Cl)cc4)O[C@@H](CO)[C@@H]2O3)c1	-4	4	-32	-3	-3	-21[16.7 µM]
CN(C)S(=O)(=O)c1ccc(C(=O)OCC(=O)c2ccc3c(c2)NC(=O)CO3)cc1	6	-3	11	10	4	5
N#C/C(=C/c1ccc(Sc2nc3ccccc3[nH]2)o1)c1ccccc1F	·	·	·	·	·	73*
COc1ccc(CN(C)C[C@H]2Oc3c(NS(C)(=O)=O)cccc3C(=O)N([C@H](C)CO)C[C@@H]2C)cc1	-5	-1	0	-6	·	-4[16.7 µM]
O=S(=O)(c1ccccc1F)N1CC[C@@H]2[C@H](CO)Nc3ccc(-c4ccc(F)cc4)cc3[C@@H]21	1	-8	-10	-23	8	·
Cc1noc(C)c1NC(=O)N(C)C[C@@H]1Oc2ccc(NS(=O)(=O)c3c(C)noc3C)cc2CC(=O)N([C@@H](C)CO)C[C@@H]1C	-2	7	1	17	-2	3[16.7 µM]
CCCNC(=O)[C@H]1[C@H](CO)[C@H]2Cn3c(ccc(-c4ccccc4F)c3=O)[C@@H]1N2S(C)(=O)=O	-1	4	-2	·	·	·
CCN(CC)C(=O)[C@H]1C[C@H](CC(=O)NCC23CC4CC(CC(C4)C2)C3)C(=O)N2CCc3c([nH]c4ccc(Cl)cc34)[C@]12C	1	-2	20	0	-5	65*
O=C(C[C@H]1C[C@@H]2c3cc(NC(=O)NC4CCCCC4)ccc3O[C@@H]2[C@@H](CO)O1)NCCc1ccccc1	6	37*	3	-9	·	9[16.7 µM]
COCCNC(=O)C1(C)CCCN(C(=O)c2ccccc2)C1 (stereo not drawn)	3	33*	6	·	-2	7
c1ccc(Cn2nnc3ccccc32)cc1	-2	8	-10	2	4	8
COC(=O)c1ccc([C@H]2CC(=O)O2)cc1	-5	76*	15	-18	3	-23
Cc1cccc(C)c1NC(=O)c1cccc(C(=O)Nc2c(C)cccc2C)n1	1	0	-25*	-38	2	-30
CC(=O)Nc1ccc(S(=O)(=O)N2CCN(C(=O)C(=O)c3cccc(C(F)(F)F)c3)CC2)cc1	·	5	-13*	·	4	5
Cn1c(=O)c2c(nc(SCC(=O)NCc3ccc4c(c3)OCO4)n2Cc2ccc(Cl)cc2)n(C)c1=O	·	·	·	·	-4	106*
COc1ccc(NC(=O)[C@@H]2CCCN2C(=O)c2cccs2)cc1S(=O)(=O)N1CCCCC1	1	-1	-3	2	3	·
Cc1ccccc1S(=O)(=O)N1CC(=O)N2[C@H](C1)[C@@H](c1ccc(C#Cc3ccccc3)cc1)[C@@H]2CO	·	2	6	4	·	·
COc1ccc(C2=NS(=O)(=O)N(C)C(C(=O)NCc3cccs3)=C2)cc1OC	-5	-5	-7	-6	-1	-21
CCn1c(-c2c[nH]c3ccccc23)n[nH]c1=S	8	6	-20*	-1	·	·
COCC(=O)Nc1ccc2c(c1)OC[C@@H](C)N(Cc1cccc(F)c1)C[C@H](C)[C@H](OC)CN(C)C2=O	1	35*	-9	7	4	12[16.7 µM]
SMILES	PglD inh	DENV2 CPE rescue	rRNA inh HTS	PGC1a acetyl inh	FN deposit inh	Env fusion inh
O=C1[C@H]2[C@@H](/C=C/c3ccccc3)N3C(=O)CN(CCO)C(=O)[C@@]3(Cc3ccccc3)[C@H]2C(=O)N1c1ccccc1	-1	56*	-1	16	-1	28
Cc1cccc(-n2c(-c3ccc(Br)o3)n[nH]c2=S)c1	·	-4	-20*	·	3	-3
O=S(=O)(c1cccc(F)c1)N1[C@@H]2CNC[C@H]1C2c1ccc(-c2ccccc2)cc1 (stereo partly drawn)	·	-5	5	-41	1	·
CC(C)(C)S(=O)N1Cc2cc(C(=O)O)nc(-c3cccc(-c4cccc(F)c4)c3)c2[C@H]1CCO (stereo partly drawn)	6	19	2	·	4	9[16.7 µM]
COc1cccc(S(=O)(=O)N(C)C[C@@H]2Oc3cc(C#CCC(C)C)ccc3S(=O)(=O)N([C@@H](C)CO)C[C@@H]2C)c1	0	-14	1	3	-8	85*[16.7 µM]
CO[C@H]1CN(C)C(=O)c2ccc(NS(=O)(=O)c3cccc(F)c3)cc2OC[C@H](C)N(C(=O)Cc2cccnc2)C[C@H]1C	-2	23*	-1	4	3	·
COc1ccc(CNCCC(c2ccc(OC(C)C)cc2)c2ccccc2OC)cc1OC (stereo not drawn)	-5	3	-52	-4	-10	46
Cc1cc(Cl)c(S(=O)(=O)N2CCSCC2)cc1OCC(=O)NC1CCCCC1	4	·	·	-6	·	93*
CC=Cc1ccc2n(c1=O)C[C@H]1[C@H](CO)[C@@H](C(=O)NCC)[C@@H]2N1C(=O)c1ccc(F)cc1 (mixture of isomers)	3	-3	3	·	·	·
C/C=C/c1ccc2c(c1)O[C@H](CN(C)C(=O)Cc1ccncc1)[C@@H](C)CN([C@H](C)CO)S2(=O)=O	-1	-8	-4	1	·	-36[16.7 µM]
CCC1=C(OC(=O)N(CC)CC)N2C(=O)OC(=NCC3CC3)[C@]2(C)[C@H]2C1=CC[C@H]1C(=O)NC(=O)[C@H]12	-2	46*	2	·	3	-20
CN(Cc1ccccc1)S(=O)(=O)c1ccc(Cl)c(C(=O)OCC(=O)NC2CCS(=O)(=O)C2)c1 (stereo not drawn)	0	32*	-12	-3	3	3
